From ChEMBL document CHEMBL1148652, “Design of potent, orally available antagonists of the transient receptor potential vanilloid 1. Structure-activity relationships of 2-piperazin-1-yl-1H-benzimidazoles” (J Med Chem, 2006)
The source made the active and inactive calls. The calls are words filed in the database; no cut-off is given here.

Key:
[1] = target: Transient receptor potential cation channel subfamily V member 1 (Rattus norvegicus) (UniProt O35433); test: Antinociceptive activity in po dosed Sprague-Dawley rat assessed as ability to block capsaicin-induced paw flinching; assay type: functional, organism-based
Summary of the method: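 Rats dosed orally, then challenged with intraplantar capsaicin (0.5 µg/[…] per paw) to provoke flinching. Eight animals per group; ED50 taken from dose-response.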

[2] = target: Transient receptor potential cation channel subfamily V member 1 (Rattus norvegicus) (UniProt O35433); test: Antinociceptive activity in Sprague-Dawley rat assessed as reversal of CFA-induced thermal hyperalgesia; assay type: functional
Summary of the method: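 Thermal hyperalgesia induced in rats by complete Freund's adjuvant; reversal assessed after oral dosing at 30 mg/kg.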

[3] = target: T1, Transient receptor potential cation channel subfamily V member 1 (Rattus norvegicus, UniProt O35433); test: Antagonist activity against capsaicin-induced 45calcium ion uptake in CHO cells expressing rat TRPV1; assay type: functional, cell-based
Summary of the method: (§1)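 CHO cells recombinantly expressing rat TRPV1; inhibition of 45Ca2+ uptake triggered by capsaicin or by acid, pH 5. Functional IC50 in nM, averaged over at least two independent experiments, each with three replicates per concentration.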

[4] = target: T1, Transient receptor potential cation channel subfamily V member 1; test: Antagonist activity against acid-induced 45calcium ion uptake in CHO cells expressing rat TRPV1 at pH5; assay type: functional, cell-based; summary of the method: as §1
[5] = Clearance in Sprague-Dawley rat at 1 mg/kg, iv; assay type: ADME, organism-based; set-up: dose 1 mg/kg, route intravenous; settings: in vivo
[6] = Volume of distribution in Sprague-Dawley rat at 1 mg/kg, iv; assay type: ADME, organism-based; set-up: dose 1 mg/kg, route intravenous; settings: in vivo, read-out: Vdss
[7] = Elimination half life in Sprague-Dawley rat at 1 mg/kg, iv; assay type: ADME, organism-based; set-up: dose 1 mg/kg, route intravenous; settings: in vivo
[8] = Tmax in Sprague-Dawley rat at 5 mg/kg, po; assay type: ADME, organism-based; set-up: dose 5 mg/kg, route oral; settings: in vivo
[9] = Cmax in Sprague-Dawley rat at 5 mg/kg, po; assay type: ADME, organism-based; set-up: dose 5 mg/kg, route oral; settings: in vivo
[10] = Oral bioavailability in Sprague-Dawley rat; assay type: ADME, organism-based; settings: in vivo

T1 sequence (O35433 whole entry): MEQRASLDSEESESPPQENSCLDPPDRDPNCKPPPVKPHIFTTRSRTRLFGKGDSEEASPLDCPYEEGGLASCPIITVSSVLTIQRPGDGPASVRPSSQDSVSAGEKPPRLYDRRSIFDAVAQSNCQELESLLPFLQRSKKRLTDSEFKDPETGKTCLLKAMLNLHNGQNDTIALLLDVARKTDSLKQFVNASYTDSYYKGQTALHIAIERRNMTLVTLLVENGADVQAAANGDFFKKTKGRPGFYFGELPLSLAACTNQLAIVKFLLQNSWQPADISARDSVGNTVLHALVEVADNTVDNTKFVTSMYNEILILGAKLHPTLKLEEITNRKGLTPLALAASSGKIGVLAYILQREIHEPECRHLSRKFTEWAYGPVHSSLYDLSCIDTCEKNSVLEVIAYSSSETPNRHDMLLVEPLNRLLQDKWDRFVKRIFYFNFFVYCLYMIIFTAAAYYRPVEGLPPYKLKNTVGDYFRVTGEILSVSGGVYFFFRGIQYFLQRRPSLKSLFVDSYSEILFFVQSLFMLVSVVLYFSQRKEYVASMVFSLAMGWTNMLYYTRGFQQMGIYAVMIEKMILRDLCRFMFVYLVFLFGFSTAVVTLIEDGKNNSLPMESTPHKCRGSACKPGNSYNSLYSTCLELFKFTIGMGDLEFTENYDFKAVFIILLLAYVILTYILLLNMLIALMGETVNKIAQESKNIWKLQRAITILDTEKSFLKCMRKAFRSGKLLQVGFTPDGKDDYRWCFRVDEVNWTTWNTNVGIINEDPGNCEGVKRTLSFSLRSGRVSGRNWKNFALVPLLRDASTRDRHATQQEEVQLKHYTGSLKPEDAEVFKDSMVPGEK
Transient receptor potential cation channel subfamily V member 1 (Rattus norvegicus), sequence (O35433 whole entry): as above

Row | Compound | IC50 [3] | IC50 [4] | further results
1 | C[C@@H]1CN(c2ncc(C(O)CO)cc2Cl)CCN1c1nc2c(-c3cc(F)c(F)c(F)c3)cc(C(F)(F)F)cc2[nH]1 (mixture of isomers) | 0.9 nM | 0.9 nM | ED50 [1]: 8.8 mg/kg; Activity [2]: Active; clearance [5]: 4.5 mL/min/kg; Vd [6]: 1.89 L/kg; half-life [7]: 5.6 h; Tmax [8]: 4 h; Cmax [9]: 617 ng/mL; bioavailability [10]: 17%
2 | FC(F)(F)c1cnc2nc(N3CCN(c4ncccc4C(F)(F)F)CC3)[nH]c2c1 | 1550 nM | 884 nM | 
3 | FC(F)(F)c1ccc2[nH]c(N3CCN(c4cccc(C(F)(F)F)n4)CC3)nc2c1 | > 40000 nM | > 40000 nM | 
4 | FC(F)(F)c1ccc2[nH]c(N3CCN(c4ccncc4Cl)CC3)nc2c1 | 3910 nM | 8030 nM | 
5 | C[C@@H]1CN(c2ncc(CO)cc2C(F)(F)F)CCN1c1nc2c(-c3cc(F)c(F)c(F)c3)cc(C(F)(F)F)cc2[nH]1 | 1.4 nM | 0.7 nM | 
6 | FC(F)(F)Oc1cccc(-c2cc(C(F)(F)F)cc3[nH]c(N4CCN(c5ncccc5C(F)(F)F)CC4)nc23)c1 | 26 nM | 21 nM | 
7 | CNC(=O)c1cnc(N2CCN(c3nc4ccc(C(F)(F)F)cc4[nH]3)CC2)c(Cl)c1 | 493 nM | > 40000 nM | 
8 | FC(F)(F)c1cc(/C=C/c2ccccc2)c2[nH]c(N3CCN(c4ncccc4C(F)(F)F)CC3)nc2c1 | 185 nM | 140 nM | 
9 | FC(F)(F)c1ccc2[nH]c(N3CCN(c4ncccc4Cl)CC3)nc2c1 | 309 nM | 705 nM | 
10 | FC(F)(F)c1cc(-c2cccs2)c2[nH]c(N3CCN(c4ncccc4C(F)(F)F)CC3)nc2c1 | 373 nM | 221 nM | 
11 | C[C@@H]1CN(c2ncc(NC(=O)CO)cc2Cl)CCN1c1nc2c(-c3ccc(F)cc3)cc(C(F)(F)F)cc2[nH]1 | 30 nM | 9.2 nM | 
12 | C[C@@H]1CN(c2ncc(C(O)c3ccccc3)cc2C(F)(F)F)CCN1c1nc2c(-c3cc(F)c(F)c(F)c3)cc(C(F)(F)F)cc2[nH]1 (some centres undefined) | 2.8 nM | 3.7 nM | 
13 | FC(F)(F)c1cccnc1N1CCN(c2nc3ccc(Cl)cc3[nH]2)CC1 | 1130 nM | 17300 nM | 
14 | CC(O)c1cnc(N2CCN(c3nc4ccc(C(F)(F)F)cc4[nH]3)CC2)c(Cl)c1 (racemic) | 461 nM | 652 nM | 
15 | C[C@@H]1CN(c2ncc(C(=O)O)cc2Cl)CCN1c1nc2c(-c3cc(F)c(F)c(F)c3)cc(C(F)(F)F)cc2[nH]1 | 46 nM | 27 nM | 
16 | COC(=O)c1ccc2nc(N3CCN(c4ncccc4C(F)(F)F)CC3)[nH]c2c1 | 1230 nM | > 4000 nM | 
17 | C=Cc1cnc(N2CCN(c3nc4c(-c5cc(F)c(F)c(F)c5)cc(C(F)(F)F)cc4[nH]3)[C@H](C)C2)c(Cl)c1 | 1.3 nM | 1.7 nM | 

Continued by falling IC50 [3], values first:

Row | IC50 [3] | IC50 [4] | Compound | further results
18 | 11300 nM | > 40000 nM | FC(F)(F)c1ccc(N2CCN(c3nc4cc(C(F)(F)F)ccc4[nH]3)CC2)nc1 | 
19 | 2110 nM | > 40000 nM | FC(F)(F)c1ccc2[nH]c(N3CCN(c4ncncc4Cl)CC3)nc2c1 | 
20 | 1370 nM | 1990 nM | FC(F)(F)c1ccc2nc(N3CCN(c4c(Cl)cncc4Cl)CC3)[nH]c2c1 | 
21 | 581 nM | 832 nM | CC(=O)c1cnc(N2CCN(c3nc4cc(C(F)(F)F)ccc4[nH]3)CC2)c(Cl)c1 | 
22 | 166 nM | 43 nM | FC(F)(F)c1cc2[nH]c(N3CCN(c4ncccc4C(F)(F)F)CC3)nc2cc1Br | 
23 | 123 nM | 194 nM | FC(F)(F)c1cccnc1N1CCN(c2nc3ccc(Br)cc3[nH]2)CC1 | 
24 | 111 nM | 99 nM | COc1ccc(-c2cc(C(F)(F)F)cc3[nH]c(N4CCN(c5ncccc5C(F)(F)F)CC4)nc23)cn1 | 
25 | 104 nM | 75 nM | C[C@H]1CN(c2ncccc2Br)CCN1c1nc2c(-c3cc(F)c(F)c(F)c3)cc(C(F)(F)F)cc2[nH]1 | 
26 | 94 nM | 141 nM | FC(F)(F)c1ccc(CNc2cc3[nH]c(N4CCN(c5ncccc5C(F)(F)F)CC4)nc3cc2C(F)(F)F)cc1 | 
27 | 48 nM | 35 nM | C[C@@H]1CN(c2ncccc2C(F)(F)F)CCN1c1nc2ccc(C(F)(F)F)cc2[nH]1 | 
28 | 3.4 nM | 3.3 nM | C[C@@H]1CN(c2ncc(Br)cc2Cl)CCN1c1nc2c(-c3cc(F)c(F)c(F)c3)cc(C(F)(F)F)cc2[nH]1 | 
